Screens: PubChem BioAssay, several laboratories
Rows were chosen to be rich in hits. Some 8.4% of all compounds tested hit in one or more screens of this group.
Ecoli tolC = growth inhibitors of E. coli BW25113 tolC mutant; AID 573; 2.2% of 65,000 active; growth inhibition, % at 10 µM (by protocol); OD615;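 active means growth inhibition at or above a cutoff equal to the mean over every tested compound plus 3 SD, cut at about 60% in these data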;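 further: growth measured after 20 h incubation at 37 °C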
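Material: E. coli BW25113 ΔtolC::kan, tolC deletion mutant strain. Measure: percent growth inhibition. Schedule: 37 °C, 20 h exposure. Doses: single-point testing at 10 µM. Signal: A615 absorbance measurement. Buffer or medium: kanamycin-containing LB broth (50 µg/mL).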
Ecoli WT expand = growth inhibitors of E. coli BW25113 wild type; OD600 absorbance; growth inhibition, % at 100 µM; 0.15% of 98,000 active;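 active means growth inhibition above about 50% at one test dose, limit read from the data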;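 further: growth measured after 20 h incubation at 37 °C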
PostGolgi ctrl = yeast control strain growth, post-Golgi counter-screen; efflux-deficient yeast background strain, growth absorbance A615, 16 h; inhibition, % at 10 µM; 5% of 98,000 active
PostGolgi yeast = growth inhibition of a yeast mutant, post-Golgi transport screen | post-Golgi transport phenotypic cell assay | 0.9% of 98,000 active | inhibition, % at 10 µM;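 further: yeast cells grown in 1536-well plates; yeast grown about 18 h at 30C before absorbance read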
Cav32 inh = human Cav3.2 channel inhibition, primary screen; O95180; Cav3.2-expressing cells, Fluo-4 calcium fluorescence FDSS; hits give low values; B-score at 10 µM; 4% of 100,000 active;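 active means single-dose well whose peak fluorescence ratio is a statistical outlier from its plate by either plate-standardised score or position-corrected B-score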
Each line names hits and unclear results; the compound was inactive in the other large screens. Unless noted, no stated cut-off is given here; in the data, active means inhibition above about 30%; inactive means the rest.

O=C(CNC(=O)OCc1ccccc1)Nc1ccc(Br)cc1C(=O)c1ccccc1	PostGolgi ctrl 37.1, Cav32 inh -5.89 (no result: Ecoli tolC)
COc1ccc2c(c1)c(C(=O)CN1CCC3(CC1)OCCO3)c(C)n2Cc1ccccc1	none (no result: Ecoli tolC)
OC(c1ccccc1)(c1ccccc1)C1CCNCC1	Cav32 inh -5 (no result: Ecoli tolC)
CC(C)(C)C(O)C(Oc1ccc(Cl)cc1)n1cncn1 (centres undefined)	PostGolgi ctrl 97.6, PostGolgi yeast 104.0 (no result: Cav32 inh)
Cc1ccc(S(=O)(=O)N2CC3CC(C2)c2cccc(=O)n2C3)cc1 (centres undefined)	PostGolgi yeast 33.0 (no result: Ecoli tolC)
Clc1cc(I)cc(Cl)c1NC1=NCCN1	none (no result: Ecoli tolC, Ecoli WT expand, PostGolgi ctrl, PostGolgi yeast)
CCN1/C(=C\C=C\C2=[N+](CC)c3ccccc3C2(C)C)C(C)(C)c2ccccc21	Ecoli WT expand 55.0, PostGolgi ctrl 96.0, PostGolgi yeast 99.2 (no result: Ecoli tolC, Cav32 inh)
CCCCCCCSc1cc(OC)c(CCNC)cc1OC	Ecoli WT expand 76.0, PostGolgi ctrl 49.4 (no result: Ecoli tolC)
CN1C(=O)C(=Cc2ccc(N3CCCCC3)o2)C(=O)N(C)C1=S	Cav32 inh -6.71 (no result: Ecoli tolC)
O=C1NC(=O)N(c2ccc3c(c2)OCO3)C(=O)/C1=C/c1ccc(N2CCCCC2)o1	none (no result: Ecoli tolC)
CCCCn1c(O)c(C(CC)=NC(C)c2ccccc2)c(=O)[nH]c1=O (centres undefined)	PostGolgi ctrl 52.0 (no result: Ecoli tolC)
CCCCC/C(=N\O)c1c[nH]c2ccccc12	Cav32 inh -4.6 (no result: Ecoli tolC)
CC1=CC(=C2C(=O)NC(=S)NC2=O)C=C(C(F)(F)F)N1C	PostGolgi yeast 40.3 (no result: Ecoli tolC)
C=CCn1c(O)c(C(C)=Nc2cc(OC)ccc2OC)c(=O)[nH]c1=O	none
Cc1ccccc1OCCN=Cc1c(O)n(C)c(=O)n(C)c1=O	none (no result: Ecoli tolC, Cav32 inh)
C=CCn1c(O)c(C(CC)=NC(C)c2ccccc2)c(=O)[nH]c1=O (centres undefined)	PostGolgi ctrl 39.7 (no result: Ecoli tolC)
CC(C)[C@@]1(NC(=O)[C@@H]2C[C@@H]3c4cccc5[nH]cc(c45)C[C@H]3N(C)C2)O[C@@]2(O)[C@@H]3CCCN3C(=O)[C@H](Cc3ccccc3)N2C1=O	Cav32 inh -5.39 (no result: Ecoli WT expand, PostGolgi ctrl, PostGolgi yeast)
N[C@@H](Cc1c[nH]c2ccccc12)c1nnc(SCc2ccccc2)o1	none
CC1C(c2cccs2)=[N+]([O-])C(C)(C(=O)c2ccc(Cl)cc2)N1O (centres undefined)	none (no result: Ecoli tolC, Ecoli WT expand, PostGolgi ctrl, PostGolgi yeast)
Cc1nc2c(-c3ccccc3)c(C)nn2c(C)c1CCC(=O)N1CCC2(CC1)OCCO2	none (no result: Ecoli WT expand, PostGolgi ctrl, PostGolgi yeast)
Cn1cc(C(=O)N2CCC3(CC2)OCCO3)c2c3ccccc3n(C)c2c1=O	none
CCCCNc1ccncc1S(=O)(=O)NC(=O)NC(C)C	none (no result: Ecoli tolC, Ecoli WT expand, PostGolgi ctrl, PostGolgi yeast)
COc1cc(C2SCC(=O)Nc3c2c(=O)[nH]n3C2CCCCCC2)cc(OC)c1OC (centres undefined)	none
Cc1ccc(NC(=O)CN2C(=O)CN=C(c3ccccc3)c3cc(Cl)ccc32)cc1	PostGolgi ctrl 45.9, Cav32 inh -6.68 (no result: Ecoli tolC)
N[C@@H](Cc1c[nH]c2ccccc12)c1nnc(SCc2ccc(Cl)cc2)o1	PostGolgi yeast 46.8 (no result: Cav32 inh)
O=C(C1CC(=O)N(C2CCCCC2)C1)N1CCC2(CC1)OCCO2 (centres undefined)	none (no result: Cav32 inh)
Cn1c2ccccc2c2c(C(=O)N3CCC4(CC3)OCCO4)cn(C3CCCCC3)c(=O)c21	Cav32 inh -5.05
O=C(c1ccccc1F)c1cn(Cc2ccccc2)c2ccccc12	Cav32 inh -3.55 (no result: Ecoli tolC)
CCCCn1c(O)c(C(C)=NCCc2ccccc2)c(=O)[nH]c1=O	PostGolgi ctrl 31.3
CCCCn1c(=O)c(C(=O)Nc2nc3ccccc3[nH]2)c(O)c2ccccc21	none (no result: Ecoli WT expand, PostGolgi ctrl, PostGolgi yeast, Cav32 inh)
COC(=O)C1=C(c2ccc(S(C)(=O)=O)cc2)C[C@@H]2CC[C@H]1N2C(=O)NCCNC(C)=O	none (no result: Ecoli tolC, Ecoli WT expand, PostGolgi ctrl, PostGolgi yeast)
O=C1CC(C(=O)N2CCC3(CC2)OCCO3)CN1CCc1ccccc1 (centres undefined)	PostGolgi ctrl 31.6
CC(C)CC(=O)NC(Oc1ccc(Cl)cc1)C(Cl)(Cl)Cl (centres undefined)	Cav32 inh -6.18 (no result: Ecoli tolC)
CCOC(=O)Cn1cc(C(=O)c2ccccc2F)c2ccccc21	none (no result: Ecoli tolC)
CC(C)Cc1[nH]c(=O)c(C#N)c2c1CCC2	PostGolgi yeast 34.9
COc1ccccc1N1CCN(Cc2ccccc2F)CC1	PostGolgi yeast 36.2
CN(C)c1ccc(NC(=O)CN2C(=O)CN=C(c3ccccc3)c3cc(Cl)ccc32)cc1	Cav32 inh -8.87 (no result: Ecoli tolC)
CC(C)[C@H]1C(=O)O[C@H](C(C)C)C(=O)N(C)[C@@H](C(C)C)C(=O)O[C@H](C(C)C)C(=O)N(C)[C@@H](C(C)C)C(=O)O[C@H](C(C)C)C(=O)N1C	Cav32 inh -3.9 (no result: Ecoli tolC, Ecoli WT expand, PostGolgi ctrl, PostGolgi yeast)
CCCCn1c(O)c(C(C)=NC(C)c2ccccc2)c(=O)[nH]c1=O (centres undefined)	none
COC/C=C1\CN2C3C[C@@H]1[C@H]1COC4=Nc5cc(OC)c(OC)c(OC)c5[C@@]43C[C@@H]12	none (no result: Ecoli tolC, Ecoli WT expand, PostGolgi ctrl, PostGolgi yeast)
O=C(CNC(=O)c1ccccc1)Nc1ccc(Br)cc1C(=O)c1ccccc1	PostGolgi ctrl 30.8, Cav32 inh -6.95 (no result: Ecoli tolC)
CN(C)c1ccc(NC(=O)CN2C(=O)CN=C(c3ccccc3)c3ccccc32)cc1	Cav32 inh -5.04
Cc1nc2c(c(C)nn2-c2ccccc2)c(C)c1CCC(=O)N1CCC2(CC1)OCCO2	PostGolgi ctrl 33.7
COc1ccc(CCn2c(O)c(C=NCCCN(C)C)c(=O)[nH]c2=O)cc1OC	none
CC(C)[C@@]1(NC(=O)[C@@H]2C=C3c4cccc5[nH]cc(c45)C[C@H]3N(C)C2)O[C@@]2(O)[C@@H]3CCCN3C(=O)[C@H](Cc3ccccc3)N2C1=O	none (no result: Ecoli WT expand, PostGolgi ctrl, PostGolgi yeast, Cav32 inh)
CN(C)P1(N(C)C)=NC(C(F)(F)F)=NC(C(F)(F)F)=N1	none
Clc1ccc(COC(Cn2ccnc2)c2ccc(Cl)cc2Cl)c(Cl)c1 (centres undefined)	Ecoli tolC 100.0 (no result: Ecoli WT expand, PostGolgi ctrl, PostGolgi yeast)
CN1C(=O)NC(=O)[C@]2(Cc3ccccc3N3CCN(c4ccccc4)CC32)C1=O (some centres undefined)	none (no result: Ecoli tolC)
N#CC1=C(N)Oc2c(c(=O)oc3ccccc23)C1c1ccncc1 (centres undefined)	none (no result: Ecoli tolC)
CCCC(=O)C1C(=O)NC(=O)NC1=O	none
CC(C)CCn1c(=O)c(C(=O)Nc2ccccc2S(N)(=O)=O)c(O)c2ccccc21	Cav32 inh -5.39 (no result: Ecoli tolC)
CC(C)CCP(=O)(O)c1ccccc1	none (no result: Ecoli tolC)
COC(=O)C1=C(c2cc3ccccc3s2)C[C@@H]2CC[C@H]1N2C(=O)NCc1ccco1	none (no result: Ecoli tolC, Ecoli WT expand, PostGolgi ctrl, PostGolgi yeast)
O=C(CN1CCCCC1)NCC(=O)Nc1ccc(Br)cc1C(=O)c1ccccc1	none (no result: Ecoli tolC)
CCCCn1c(=O)c(C(=O)Nc2cnccn2)c(O)c2ccccc21	Ecoli tolC 98.8, Cav32 inh -2.64
O=C1NC(=O)[C@]2(Cc3ccccc3N3CCN(c4ccccc4)CC32)C(=O)N1c1ccccc1 (some centres undefined)	Cav32 inh -4.55
Cc1ccc(N2CCN(CCc3ccccc3)CC2)cc1	PostGolgi ctrl 43.1 (no result: Ecoli tolC)
COc1ccccc1N(CC(=O)NC1CCCCC1)C(=O)c1cnn(C(C)C)c1	none
CSc1nnc(C2CCNCC2)n1C	none
CC(C)CC1C(C#N)=C(N)Oc2c1c(=O)oc1ccccc21 (centres undefined)	PostGolgi ctrl 40.8
COc1cc(C2NCc3ccccc3-n3cccc32)ccc1O (centres undefined)	none
